ERAP1 inh: human ERAP1 aminopeptidase inhibitors, primary screen, biochemical, single point, plate reader; recombinant ERAP1, Leu-AMC fluorescence, 60 min; inhibition, % at 10.7 µM; 340,000 tested, 0.15% active; AID 652197, 2013;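 active = mean replicate inhibition of at least 30%, or all replicates individually reaching that 30% level; inactive = mean below 30% and not every replicate reaching it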
Target sequence (Q9NZ08 whole entry, looked up): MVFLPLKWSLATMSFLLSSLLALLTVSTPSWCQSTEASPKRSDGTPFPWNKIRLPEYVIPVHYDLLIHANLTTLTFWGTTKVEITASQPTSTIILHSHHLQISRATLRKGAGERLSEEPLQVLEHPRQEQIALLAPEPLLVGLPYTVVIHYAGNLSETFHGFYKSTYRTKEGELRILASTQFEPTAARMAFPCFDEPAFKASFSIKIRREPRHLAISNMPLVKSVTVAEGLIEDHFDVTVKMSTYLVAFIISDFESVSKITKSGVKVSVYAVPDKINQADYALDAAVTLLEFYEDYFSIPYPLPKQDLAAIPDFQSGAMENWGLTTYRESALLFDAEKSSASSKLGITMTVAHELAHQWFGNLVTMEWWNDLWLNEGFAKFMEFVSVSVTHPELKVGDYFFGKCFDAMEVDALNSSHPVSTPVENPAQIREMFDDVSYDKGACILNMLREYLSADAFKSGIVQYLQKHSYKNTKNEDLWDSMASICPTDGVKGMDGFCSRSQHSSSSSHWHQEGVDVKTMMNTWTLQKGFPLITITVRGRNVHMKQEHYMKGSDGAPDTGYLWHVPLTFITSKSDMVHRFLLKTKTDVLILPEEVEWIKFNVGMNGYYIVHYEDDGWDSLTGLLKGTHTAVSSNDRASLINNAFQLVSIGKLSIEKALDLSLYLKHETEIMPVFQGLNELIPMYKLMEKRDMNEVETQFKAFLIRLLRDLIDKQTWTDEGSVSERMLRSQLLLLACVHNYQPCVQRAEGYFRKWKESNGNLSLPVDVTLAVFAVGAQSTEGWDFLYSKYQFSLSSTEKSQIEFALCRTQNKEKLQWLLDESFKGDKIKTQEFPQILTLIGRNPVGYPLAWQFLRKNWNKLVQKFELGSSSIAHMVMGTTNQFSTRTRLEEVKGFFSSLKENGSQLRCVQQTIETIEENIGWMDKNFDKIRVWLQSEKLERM
SIRT5 block: SIRT5 desuccinylase inhibitors, primary screen, biochemical, fluorescence imaging, single point, set 5; 330,000 tested, 1.1% active; inhibition, % at 15 µM; Purified SirT5, succinyl-peptide AMC, trypsin-coupled fluorescence; in the data active = inhibition above about 15%; inconclusive = no clear call, values can overlap the other calls
DENV2 CPE: inhibitors of DENV2 cytopathic effect, primary screen, cell-based, plate reader, single concentration; 350,000 tested, 1.7% active; CPE inhibition, % at 9.99 µM; AID 651640, 2012; DENV2-infected cells, cytopathic effect rescue; in the data active = CPE inhibition above about 20%, passing the limit was not always enough; inconclusive = no clear call, values can overlap the other calls; tested in BHK-21 cells
E-sel inducer: E-selectin induction in HUVECs, primary screen, imaging, HUVEC, immunofluorescence imaging, single point. P16581. normalized: neutral wells 0, TNF-alpha wells 100. activation, % at 7.58 µM. 260,000 tested, 0.37% active. AID 686992, 2013;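 active = mean E-selectin-positive cell signal at least 10% of the positive control, reached in at least 60% of replicates, without over 20% cell loss; inconclusive = no rule given, readout overlaps actives, possibly toxicity-flagged; inactive = the rest, including those meeting only one limit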
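assay system = HUVEC, human umbilical vein endothelial cells | input = 3,000 HUVEC seeded per well | medium = EGM-2 growth medium on 0.1% gelatin-coated wells | dosing = one compound dose added by pin transfer | signal = immunofluorescence imaging | read-out basis = % PE-positive cells | control set = TNF-alpha, DMSO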
PglD DTNB: C. jejuni PglD acetyltransferase inhibitors, primary screen, biochemical, DTNB colorimetric, single point. UDP-N-acetylbacillosamine N-acetyltransferase PglD (Campylobacter jejuni). purified PglD enzyme, DTNB colorimetric CoA detection. inhibition, % at 12.5 µM. 360,000 tested, 0.098% active; in the data active = inhibition above about 16%, passing the limit was not always enough; inconclusive = no clear call, values can overlap the other calls
Numbers stand for hits; - = inactive; ? = inconclusive; . = not tested or not shown; ! = repeats disagree. Most compounds without a hit are left out; they make up all but 2.5% or so of the library.

SMILES	ERAP1 inh	SIRT5 block	DENV2 CPE	E-sel inducer	PglD DTNB
CCC(=O)Nc1ccc2c(c1)OC[C@@H](C)N(C(C)=O)C[C@@H](C)[C@@H](OC)CN(C)C2=O	-	-	24	-	-
CCN1CCN(Cc2ccc(NC(=O)c3ccc(C)c(NC(=O)c4cc(-c5ccc(Br)cc5)n[nH]4)c3)cc2C(F)(F)F)CC1	-	-	36	-	-
COCc1cc(C)nc(Nc2ccccc2C)c1C#N	-	-	-	.	.
O=C(CC1CC1)N1CC2(C1)[C@@H](c1ccccc1)[C@H](CO)N2Cc1ccc(F)cc1	-	-	-	-	.
COc1ccc(NC(=O)N(C)C[C@H]2OCCCC[C@@H](C)Oc3ccc(NC(=O)c4ccncc4)cc3C(=O)N([C@H](C)CO)C[C@H]2C)cc1	.	.	-	-	-
COc1ccc(CNC(=O)C[C@@H]2C[C@@H]3c4cc(NC(=O)C5CCC5)ccc4O[C@@H]3[C@@H](CO)O2)cc1	-	.	-	-	-
COCCN(C(=O)COC(=O)CNC(=O)c1cccs1)c1c(N)n(Cc2ccccc2)c(=O)[nH]c1=O	35.3	-	-	-	.
C[C@@H]1CN([C@@H](C)CO)C(=O)Cc2cc(NC(=O)CCC(F)(F)F)ccc2O[C@@H]1CN(C)Cc1ccc(C(=O)Nc2ccccc2N)cc1	-	-	-	.	-
Cc1noc(C)c1S(=O)(=O)Nc1ccc2c(c1)C(=O)N([C@H](C)CO)C[C@H](C)[C@H](CN(C)CC1CC1)OCCCC[C@@H](C)O2	.	.	-	-	-
Cc1ccc(C(=O)Nc2cccc3cccnc23)cc1C	-	-	-	-	-
O=C(O)c1ccccc1O	-	-	-	-	-
CCCCOc1ccc(C(=O)NCC(=O)NCC(c2ccc(OC)cc2)N2CCOCC2)cc1 (stereo unspecified)	-	-	-	.	-
COc1c2c(cc3oc(C)cc(=O)c13)OC(C(C)(C)OC1OC(CO)C(O)C(O)C1O)C2 (stereo unspecified)	-	-	?	-	-
COc1ccc2c3c([nH]c2c1)[C@H](CO)N(C(=O)Nc1ccc(F)cc1)CC31CN(S(=O)(=O)c2cccc(C)c2)C1	-	-	-	-	.
Cc1ccc2nc3c(cc(C(N)=S)c(=N)n3CCCOC(C)C)c(=O)n2c1	33	-	.	.	-
CNS(=O)(=O)c1cccc(C(=O)OCC(=O)Nc2nc(OC)cc(OC)n2)c1	-	-	-	.	-
CO[C@H]1CN(C)C(=O)c2cc(NC(=O)CC(F)(F)F)ccc2OC[C@H](C)N(CC2CC2)C[C@H]1C	.	.	54	-	.
Cc1ccc(OCCCCNC(C)c2ccccc2)c(C)c1 (stereo unspecified)	-	-	29	.	-
O=C(NCc1ccc(Cl)cc1)c1ccc(-n2cccn2)nc1	-	-	-	.	.
C[C@@H]1CCCCO[C@H](CN(C)C(=O)NC2CCCCC2)[C@@H](C)CN([C@H](C)CO)C(=O)c2cc(NC(=O)CCCCCC(=O)Nc3ccccc3N)ccc2O1	-	-	112.1	-	-
O=C(C[C@@H]1CC[C@H]2[C@@H](COC[C@H](O)CN2Cc2ccccc2)O1)NCCc1ccccc1	-	-	?	-	-
Cc1ccc(NC(=O)CSc2nc3c(cc2C#N)C(=O)CCC3)cc1S(=O)(=O)N(C)C	-	.	-	.	-
O=[N+]([O-])c1ccc(O)c(/C=N/n2c(CO)nc3ccccc32)c1	-	-	-	.	-
CC(C)(C)Cc1c(-c2ccc(Br)cc2)nc2ccc(Br)cn12	-	-	101	-	-
CO[C@@H]1CN(C)C(=O)c2ccc(NC(=O)NC(C)C)cc2OC[C@@H](C)N(CCC(F)(F)F)C[C@@H]1C	-	-	33	-	-
SMILES	ERAP1 inh	SIRT5 block	DENV2 CPE	E-sel inducer	PglD DTNB
COc1cccc(CNC(=O)C2CCCN(c3cnccn3)C2)c1 (stereo unspecified)	-	-	-	-	-
CCc1nnc(NC(=O)CCNC(=O)c2ccccc2Cl)s1	-	-	-	.	-
CC1CCN(C(=O)Cn2c(=O)n(-c3ccc(F)cc3)c(=O)c3sccc32)CC1	-	-	-	-	-
C[C@@H]1CCCCO[C@@H](CN(C)S(C)(=O)=O)[C@@H](C)CN([C@@H](C)CO)C(=O)c2cc(NC(=O)c3ccccc3)ccc2O1	-	-	-	-	-
C=CCC[C@@H](Cc1ccc(F)cc1)C(=O)OC[C@@H]1CCCN1C(=O)[C@H](CC=C)CC(=O)N[C@H](CO)Cc1ccccc1	.	.	20	-	-
C[C@H]1CN([C@@H](C)CO)C(=O)Cc2cc(NS(=O)(=O)c3cccs3)ccc2O[C@@H]1CN(C)S(=O)(=O)c1ccccc1	-	-	41.0	-	-
C[C@@H]1CN([C@@H](C)CO)C(=O)c2cc(NC(=O)c3ccncc3)ccc2O[C@@H](C)CCCCO[C@H]1CN(C)Cc1ccc(C(F)(F)F)cc1	-	-	-	-	-
Nc1ccc2oc(-c3ccccc3Cl)cc(=O)c2c1O	.	.	105	-	-
Cc1ccc(S(=O)(=O)N(C)C[C@@H]2OCCCC[C@@H](C)Oc3ccc(NS(=O)(=O)c4ccc(F)cc4)cc3C(=O)N([C@@H](C)CO)C[C@H]2C)cc1	-	19.6	-	-	-
COc1ccc2cc(CCNC(=O)c3ccc(S(=O)(=O)N4CCOCC4)cc3)c(=O)[nH]c2c1	-	-	-	-	-
CCCCn1c(N)c(N(CCOC)C(=O)C2CCCN(C(=O)c3ccc(Cl)cc3)C2)c(=O)[nH]c1=O (stereo unspecified)	61.7	-	-	-	.
C[C@@H]1CN([C@H](C)CO)C(=O)c2cc(NS(C)(=O)=O)ccc2O[C@H]1CN(C)C(=O)Nc1ccccc1	-	-	-	69	-
C[C@@H]1CN([C@@H](C)CO)C(=O)c2cc(NS(=O)(=O)c3ccc(F)cc3)ccc2O[C@@H](C)CCCCO[C@@H]1CN(C)C(=O)Nc1ccc(C(F)(F)F)cc1	-	.	-	.	.
CNC[C@H]1OCCCC[C@@H](C)Oc2ccc(NS(=O)(=O)c3c(C)noc3C)cc2C(=O)N([C@H](C)CO)C[C@@H]1C	.	.	-	-	-
CO[C@H]1CN(C)C(=O)c2ccc(NC(C)=O)cc2OC[C@H](C)N(Cc2cc(F)ccc2F)C[C@@H]1C	-	-	32	-	-
COc1ccc(NC(=O)Nc2ccc3c(c2)C(=O)N([C@H](C)CO)C[C@H](C)[C@H](CN(C)S(=O)(=O)c2ccc(F)cc2)O3)cc1	.	.	-	-	-
NC(=O)NC(CC(=O)NCCc1ccc(S(N)(=O)=O)cc1)c1ccc(Cl)cc1 (stereo unspecified)	-	-	-	-	-
COc1ccccc1NCC(=O)N/N=C(\C)c1ccc(Br)s1	-	-	23	.	-
O=C(Nc1ccccc1Cl)c1cc(S(=O)(=O)N2CCCCC2)ccc1N1CCOCC1	.	.	.	.	-
O=C(/C=C/c1ccco1)NC(=S)Nc1ccc(C(=O)O)cc1	-	22	-	-	.

Compound activity: PubChem BioAssay, Broad Institute
